# The list is not random: actives were taken first. Their share in the collection is about 2%.
# VIM-2 inh – inhibitors of Pseudomonas aeruginosa VIM-2 metallo-beta-lactamase; inhibition, % at 5.6 µM; hit rate 0.89% among 290,000; AID 1527; purified VIM-2, nitrocefin hydrolysis, epi-absorbance fluorescence;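 active = inhibition above the mean of all tested compounds plus 3 SD, cutoff set per screening run, cut at about 7.5% in these data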;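 also: red hydrolysis product quenches plate fluorescence so inhibitors raise well fluorescence; 0% = enzyme with DMSO and 100% = DMSO without enzyme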
# PLC-beta3 inh – blocks human PLC-beta3 enzyme activity; Purified PLC-beta3, fluorogenic substrate, fluorescence; inhibition, % at 12.2 µM; hit rate 0.18% among 370,000; in the data active = inhibition above about 11%;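 also: 0% = median of compound wells on plate and 100% = full blocker control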
# Target sequence (Q01970 whole entry, looked up): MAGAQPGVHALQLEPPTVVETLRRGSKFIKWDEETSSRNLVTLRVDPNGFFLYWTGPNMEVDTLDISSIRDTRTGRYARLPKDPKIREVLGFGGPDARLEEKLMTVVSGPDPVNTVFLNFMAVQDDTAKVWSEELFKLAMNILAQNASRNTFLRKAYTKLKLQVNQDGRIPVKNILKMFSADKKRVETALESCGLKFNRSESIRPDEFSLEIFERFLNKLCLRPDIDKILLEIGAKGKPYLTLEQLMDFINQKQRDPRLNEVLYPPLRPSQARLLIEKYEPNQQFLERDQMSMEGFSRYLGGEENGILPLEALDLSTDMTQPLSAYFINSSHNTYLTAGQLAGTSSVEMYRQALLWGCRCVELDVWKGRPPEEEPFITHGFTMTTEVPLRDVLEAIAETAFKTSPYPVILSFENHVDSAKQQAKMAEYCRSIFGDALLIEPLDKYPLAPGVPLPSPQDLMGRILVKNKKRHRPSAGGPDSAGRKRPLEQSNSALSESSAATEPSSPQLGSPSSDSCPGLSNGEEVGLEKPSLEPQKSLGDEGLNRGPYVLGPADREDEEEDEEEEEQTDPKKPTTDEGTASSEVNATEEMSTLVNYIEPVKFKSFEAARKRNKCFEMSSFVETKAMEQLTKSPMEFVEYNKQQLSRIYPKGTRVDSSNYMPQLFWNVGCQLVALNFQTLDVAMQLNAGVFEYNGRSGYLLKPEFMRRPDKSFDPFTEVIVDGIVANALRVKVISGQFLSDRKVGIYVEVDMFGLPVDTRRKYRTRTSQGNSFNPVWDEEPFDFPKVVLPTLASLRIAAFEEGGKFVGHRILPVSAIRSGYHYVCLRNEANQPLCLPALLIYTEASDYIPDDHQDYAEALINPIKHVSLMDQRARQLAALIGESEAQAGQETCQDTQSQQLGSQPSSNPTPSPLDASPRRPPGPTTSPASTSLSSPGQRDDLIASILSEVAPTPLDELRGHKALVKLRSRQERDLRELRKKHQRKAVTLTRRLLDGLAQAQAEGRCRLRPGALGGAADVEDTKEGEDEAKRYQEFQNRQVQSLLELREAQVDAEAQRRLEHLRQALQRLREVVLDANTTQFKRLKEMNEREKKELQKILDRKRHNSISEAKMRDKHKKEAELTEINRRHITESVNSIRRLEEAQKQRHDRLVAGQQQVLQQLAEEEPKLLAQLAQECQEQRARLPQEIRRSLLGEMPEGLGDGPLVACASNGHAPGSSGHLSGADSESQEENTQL
# IMP-1 inh – inhibitors of Pseudomonas aeruginosa IMP-1 metallo-beta-lactamase | purified IMP-1, nitrocefin hydrolysis, epi-absorbance fluorescence | inhibition, % at 5.6 µM | hit rate 0.45% among 290,000;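 active = inhibition above the mean plus 3 SD of all compounds in the same screening run, cut at about 4.5% in these data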;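 also: 0% = IMP-1 with DMSO and 100% = DMSO wells lacking enzyme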
#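 System: purified recombinant IMP-1 beta-lactamase. Medium: Zinc- and detergent-supplemented HEPES buffer, pH 7.1. Compound: one 5.6 µM dose […]. Schedule: 15 min preincubation plus 25 min reaction at 25 °C. Technique: Epi-absorbance fluorescence, 480 nm excitation, 530 nm emission.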
# PLC-gamma1 inh – blocks human PLC-gamma1 enzyme activity; P19174; purified PLC-gamma1, fluorogenic substrate, fluorescence; inhibition, % at 12.2 µM; hit rate 0.84% among 370,000; in the data active = inhibition above about 9.5%
# PvdQ acylase – P. aeruginosa PvdQ acylase inhibition. hit rate 0.063% among 340,000. purified PvdQ acylase, fluorescence plate reader. inhibition, % at 10 µM. AID 488965; in the data active = inhibition above about 30%, passing the limit was not always enough;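 also: 0% = vehicle neutral wells and 100% = reference inhibitor wells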
# * marks the source's active call; other numbers are inactive results; · = not tested or not shown; ! = a repeat was not active.
SMILES,VIM-2 inh,PLC-beta3 inh,IMP-1 inh,PLC-gamma1 inh,PvdQ acylase
CCn1c(SCC(=O)N(C(C)C)C(C)C)nnc1-c1cc2ccccc2cc1O,12*,-34,-7,-22,-8
CS(=O)(=O)N1CCC(C(=O)NCC2COc3ccccc3O2)CC1 (centres undefined),·,1,·,1,·
COc1ccc(NC(=O)CCC(=O)Nc2nnc(C(F)(F)F)s2)c(OC)c1,-3,0,4.9*,0,-4
C=C(C)COc1ccc(-c2n[nH]c(C)c2Oc2ccccc2OC)c(O)c1,-4,1,-3,1,-4
COC(=O)[C@]12C[C@H](CC(=O)NCCC(C)C)C(=O)N(Cc3ccc4c(c3)OCO4)C1=C[C@H](COCc1ccccc1)O[C@@H]2C,·,6,·,4,·
CN(C)c1ccc(C=C2SC(=S)NC2=O)cc1,·,-31,·,-27,-3
COc1ccc(-c2cc3c(=O)n(CC(=O)NCCCc4ccccc4)ncn3n2)cc1,0,2,15*,-1,-6
NS(=O)(=O)c1cccc(NC(=O)COC(=O)Cc2ccc(S(=O)(=O)N3CCCCC3)s2)c1,-4,-9,5.6*,-8,5
CSCC[C@H](NC(=O)C1CCCC1)c1nc2ccccc2[nH]1,-2,0,0,0,15
CC(=O)c1ccc(N2CCN(c3ccc4cc(S(=O)(=O)N5CCC(C)CC5)ccc4n3)CC2)cc1,-2,-13,12*,-1,-5
COC(=O)COc1ccc(C2Nc3c(Cl)ccc(C(=O)O)c3C3C=CCC32)cc1 (centres undefined),-2,-164,12*,-138,-19
COc1ccc(-c2cc(C(=O)Nc3ccc(Br)cc3)no2)cc1,0,-1,20*,6,-10
C=CCn1c(-c2ccoc2)n[nH]c1=S,10*,-5,-4,-5,10
OCCN1CCN(c2nc(-c3ccccc3O)nc3ccccc23)CC1,11*,-10,-2,-3,18
CC(=O)Nc1ccc(NC2=C/C(=N/S(=O)(=O)c3cccs3)c3ccccc3C2=O)cc1,-2,7,-3,11*,-14
CN(C)CCCNCCCNC(=O)/C=N/O,-1,5,4.6*,6,-8
O=C(c1cc(Cl)nc2ccccc12)N1CCN(S(=O)(=O)c2ccccc2[N+](=O)[O-])CC1,-1,-7,4.5*,-2,-3
c1ccc(C[C@H]2CN=C(Nc3ccccc3)N2CCC2CCCC2)cc1,·,8,·,10*,-17
O=C1CC(SC(=S)C2CCCC2=O)C(=O)N1 (centres undefined),·,-16,·,12*,·
CCOC(=O)N1CCN(C(=O)C[C@H]2C[C@@]3(C(=O)OC)C(=C[C@H](C(C)C)O[C@@H]3C3CC3)N(Cc3ccc(Cl)cc3Cl)C2=O)CC1,·,0,·,7,·
COc1cccc(-c2nc(N3CCN(C)CC3)c3ccccc3n2)c1O,10*,-6,-2,2,3
COC(=O)c1cc2c(c3c4ccccc4n(S(=O)(=O)c4ccc(OC)cc4)c13)C(=O)N(Cc1ccco1)C2,·,-46,·,-38,·
COC(=O)c1ccc(CSc2ccc3nnc(-c4cccc(F)c4)n3n2)o1,8.4*,-8,-3,-6,-3
Cc1cccc(C(C#N)c2ccc(Cl)nn2)c1 (centres undefined),0,5,-1,0,89*
O=C(/C=C/c1cccs1)c1cc(Cl)ccc1O,-4,-6,-3,-4,77*
SMILES,VIM-2 inh,PLC-beta3 inh,IMP-1 inh,PLC-gamma1 inh,PvdQ acylase
C#CCN1CC(N(C)CCOC(=O)CCCc2ccccc2)CS1(=O)=O (centres undefined),·,1,·,0,·
O=C(Cn1c(=O)oc2cc(S(=O)(=O)N3CCCC3)ccc21)NCc1ccc(F)cc1,7.9*,-2,-5,2,-10
Cc1c(CC(=O)O)c(=O)oc2cc3occ(-c4ccc(F)cc4)c3cc12,1,-17,0,-8,3
CC[C@@H](C)[C@H](NC(=O)Cc1c(C)c2cc3c(C)coc3c(C)c2oc1=O)C(=O)O,2,-381,-4,-289,-3
CCOc1cc(C(=O)OCC(=O)N(C)c2ccccc2)cc(OCC)c1OCC,0,-3,12*,-1,9
COc1ccc(C=C(C#N)C(=O)c2ccccc2)cc1,·,-23,·,-10,·
CCCCCCN1CCS(=O)(=O)N(Cc2ccc(C)cc2)C(C(=O)OC)C1 (centres undefined),·,0,·,-1,·
O=C(NCCO)Nc1ccc2nc(-c3ccco3)c(-c3ccco3)nc2c1,4,·,6.4*,·,·
CO[C@H]([C@H](C)/C=C/N(C)C=O)[C@@H](C)C(=O)CC[C@H](C)[C@H](O)[C@H](C)[C@H]1OC(=O)/C=C/C(C)=C/C[C@H](O)C[C@@H]2C=CC[C@@H](C[C@H](OC)[C@@H](C)[C@@H](OC)C[C@@H](OC)[C@@H]1C)O2,·,2,·,2,·
[C-]#[N+][C@]12C(=O)[C@H](C=C(Cl)[C@@]1(C)C=C)C(C)(C)[C@H]1C(=O)N(C)c3cccc2c31,·,-4,·,0,·
CC[C@@H](CCCc1ccc(F)cc1)CN(Cc1ccc(OC)cc1)S(=O)(=O)c1ccc(C)cc1,·,-4,·,0,·
CCN(CC)c1ccc(-c2sc(Nc3ccccc3)n[n+]2-c2ccc(F)cc2)cc1,3,-104,5.0*,-73,-28
CCOC(=O)C1=C(C)Nc2nc3ccccc3n2C1c1ccc(O)cc1 (centres undefined),-4,1,29*,0,-6
COC(=O)CCC(NC(=O)c1cc(-c2ccc3c(c2)OCCO3)oc1C)C(=O)OC (centres undefined),-4,-7,-2,-7,4
CCn1c(=O)c(CCC(=O)N2CCOCC2)c(C)c2c(C)nn(-c3ccccc3)c21,8.4*,·,-1,·,-11
O=C(c1cc(Cl)nc2ccccc12)N1CCN(S(=O)(=O)c2cccc(F)c2)CC1,·,-11,·,-2,5
N#CCC[C@H]1CC[C@]2(CCCN(C(=O)c3ccccc3)C2)O1,·,1,·,4,·
C=CCn1c(SCC(=O)C(C)(C)C)nnc1-c1ccc(Cl)cc1,·,0,·,1,·
CCCCCCCCN1C(=O)N2Cc3ccc(C)cc3C2CS1(=O)=O (centres undefined),·,4,·,2,·
COc1ccc(C2C3=C(N=C4SCC(=O)N42)c2ccccc2CC3)cc1OC (centres undefined),-2,-42,5.9*,-24,-9
CN(Cc1nccn1C)C(=O)c1cc(COc2ccc3ncccc3c2)on1,10.0*,-4,-3,2,-22
O=C(CSc1nc2ccccc2nc1N1CCOCC1)N1CCN(c2cccc(C(F)(F)F)c2)CC1,·,-35,·,-26,·
O=c1cc(-c2cc3ccccc3o2)c2cc(O)ccc2o1,-1,·,-2,·,-6
CCOc1ccc(C(=O)N(CN2CCCC2=O)c2ccc(C)cc2)cc1,-2,-1,-4,1,·
COc1ccc(-n2c(COc3ccc(C)cc3)nnc2SCC(=O)c2ccc(-c3ccccc3)cc2)cc1,·,1,·,2,·
SMILES,VIM-2 inh,PLC-beta3 inh,IMP-1 inh,PLC-gamma1 inh,PvdQ acylase
Cc1ccc(-c2c3c([nH]c(=S)c2C#N)CCCC3)o1,2,-17,9.7*,-13,-2
COc1ccc2[nH]c(=O)c3c(c2c1)OC(C)(C)C=C3,-2,-73,39*,-52,3
COc1ccc(-c2noc(C3CCCN(C(=O)NC4CCC(C)CC4)C3)n2)cc1 (centres undefined),·,4,·,2,·
Cc1cc(C)c(S(=O)(=O)Nc2ccc3c(c2)CCC3)c(C)c1,-1,4,-3,13*,-13
O=C1CCCN2N=C(SCC(=O)Nc3nc4ccccc4s3)SC2=N1,-2,-3,-3,10*,-6
COC(=O)c1cc(-c2ccc(OC)cc2)on1,-1,-4,-3,0,95*

# Screening data from PubChem.
